Shown are actives, neighbours in structure and some others; about 3.5% of the full set was active somewhere.
rRNA inh HTS – selective bacterial rRNA inhibition in E. coli. 350,000 compounds, 1.6% hits. GFP signal change (wild-type ribosome), % (test concentration not listed). E. coli WT GFP vs humanized-ribosome RFP mutants, fluorescence, 24 h; active compounds read low; DMSO median 0, no signal -100;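 active = significant combined selectivity score with lowered wild-type GFP, culture density cut under 30%, mutant RFP and density less affected; inactive = any of these conditions unmet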
DENV2 CPE – DENV2-induced cell death inhibition; 350,000 compounds, 1.7% hits; CPE inhibition, % at 9.99 µM; AID 651640; DENV2-infected cells, cytopathic effect rescue, plate reader; in the data active = CPE inhibition above about 20%, passing the limit was not always enough; inconclusive = no clear call, values can overlap the other calls; tested in BHK-21 cells;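 also: 0% = median of neutral control wells and 100% = median of positive control wells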
FN deposition inh – fibronectin deposition inhibition. AH1F fibroblasts, Alexa488-fibronectin deposition fluorescence, overnight. inhibition, % at 12.6 µM. 350,000 compounds, 0.086% hits;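 active = mean inhibition across replicates of 30% or more, regardless of how many single replicates reach that level; inconclusive = mean under 30% yet at least half of replicates reach 30%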;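 also: positive control wells lacked labelled fibronectin entirely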
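Material: AH1F fibroblast monolayer depositing Alexa488-labelled fibronectin into matrix / Amount: 10000 AH1F cells per well / Signal: fluorescence 485/525 nm / Medium: DMEM, 2% serum / Compound: single dose, pinned / Incubation: 1 h cell adhesion before compound, then overnight fibronectin incubation / Reagent: Alexa488-FN, 24 nM final / Read-out: inhibition of fibronectin deposition signal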
Env fusion inh – HIV envelope-mediated fusion inhibition; HeLa-JRFL Env/CEM21 cell fusion, luciferase; inhibition, % at 12.3 µM; 360,000 compounds, 1.1% hits;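 active = mean replicate inhibition score of at least 50 and every replicate individually at or above 50; inconclusive = only one of the two criteria met; inactive = mean below 50 and not all replicates reaching 50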;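 also: 0% = plate neutral controls and 100% = maraviroc near 300 nM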
PGC1a acetyl inh – modulators of PGC1a acetylation; U2OS PGC1a acetylation, AlphaScreen anti-acetyl-lysine; with virally co-expressed GCN5 acetyltransferase; inhibition, % at 15.6 µM; 350,000 compounds, 0.17% hits; AID 651687;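 active = every replicate shows inhibition of at least 40%; inconclusive = mean inhibition at least 40% but some replicate below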;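 also: 0% = neutral control wells and 100% = positive control wells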
PglD DTNB – inhibitors of Campylobacter jejuni PglD acetyltransferase; 360,000 compounds, 0.098% hits; inhibition, % at 12.5 µM; purified PglD enzyme, DTNB colorimetric CoA detection; in the data active = inhibition above about 16%, passing the limit was not always enough; inconclusive = no clear call, values can overlap the other calls
The depositor's hits bear a star; ? = inconclusive; / = no result given; [ ] = remark or other dose.

SMILES	rRNA inh HTS	DENV2 CPE	FN deposition inh	Env fusion inh	PGC1a acetyl inh	PglD DTNB
COc1ccc(Cn2c(-c3ccc(OC)cc3)nc3ccccc32)cc1	7	-2	/	/	-3	/
O=C(C[C@H]1CC[C@@H](NC(=O)c2cnccn2)[C@@H](CO)O1)NCc1ccccc1F	-1	1	11	3[16.7 µM]	-9	6
O=C(c1cccc(-c2cncc3nccn23)c1)N1CCOCC1	16	10	-4	3	-19	0
Cc1noc(C)c1NC(=O)N(C)C[C@H]1OCCCC[C@@H](C)Oc2ccc(NS(=O)(=O)c3ccc(F)cc3)cc2C(=O)N([C@H](C)CO)C[C@@H]1C	1	-9	0	60*[16.7 µM]	/	-1
O=C(CNC(=O)c1ccc(F)cc1)N/N=C/c1cc(Br)ccc1OC(=O)/C=C/c1ccco1	-28*	-6	9	8	1	/
O=C(C1CCCC1)N1CCCCN2[C@H](CO)[C@@H](c3ccc(-c4ccncc4)cc3)[C@H]2C1	/	8	/	/	2	7
COc1ccccc1-c1c(C)nn2c(N3CCN(Cc4ccccc4)CC3)cc(C)nc12	-12	55*	0	13	-4	-2
CCCNC(=O)C[C@H]1C[C@H]2c3cc(NS(=O)(=O)c4cccc(OC)c4)ccc3O[C@H]2[C@@H](CO)O1	-3	2	10	/	5	-2
O=S(=O)(c1ccccc1F)N1CC[C@@H]2[C@H]1c1cc(-c3cccc(F)c3)ccc1N[C@@H]2CO	-12	/	64*	/	-17	-2
CNC(=O)C[C@H]1CC[C@@H]2[C@@H](COc3ccc(NC(=O)c4cc(F)cc(F)c4)cc3C(=O)N2C)O1	0	-5	1	2[16.7 µM]	-2	2
COC(=O)c1ccc(C(=O)NC2CCCc3c2cnn3-c2ccc(C)c(C)c2)cc1 (stereo not drawn)	0	?	/	72*	9	0
COc1ccc(S(=O)(=O)N(C)C[C@@H]2OCCCC[C@@H](C)Oc3ccc(NC(=O)Nc4ccccc4)cc3C(=O)N([C@H](C)CO)C[C@H]2C)cc1	1	-7	-5	76*[16.7 µM]	-3	-1
CN(C)C(=O)c1ccc(-c2ccc([C@H]3[C@H]4CN(C(=O)C5CCC5)CCCCN4[C@H]3CO)cc2)cc1	/	6	/	/	13	5
CC(C)NC(=O)C1(C)CCN1Cc1ccc(-c2ccccc2)cc1 (stereo not drawn)	-1	0	1	57*	/	4
Cc1ccc(S(=O)(=O)N(C)C[C@H]2Oc3ccc(NC(=O)Nc4cccc5ccccc45)cc3C(=O)N([C@H](C)CO)C[C@H]2C)cc1	2	/	/	-1[16.7 µM]	-12	/
O=C(Nc1ccc2c(c1)OCO2)N1[C@@H]2CNC[C@H]1C2c1ccc(/C=C/c2ccccc2)cc1 (stereo partly drawn)	-60	79*	0	/	/	/
O=C(Nc1cc(F)ccc1F)N1CC(=O)N2[C@H](CO)[C@@H](c3ccc(-c4ccccc4)cc3)[C@H]2C1	-4	?	/	/	-7	/
C[C@H]1CN([C@@H](C)CO)C(=O)c2cccc(NC(=O)c3ccncc3)c2O[C@H]1CN(C)Cc1ccc(C(F)(F)F)cc1	-1	24*	17	17[16.7 µM]	8	7
COCCNC(=O)[C@@H]1[C@@H](CO)[C@@H]2Cn3c(ccc(-c4cccc(F)c4)c3=O)[C@H]1N2C(=O)NC(C)C	1	0	/	13[16.7 µM]	/	2
Cc1[nH]c2ccccc2c1/C=N/NC(=O)Nc1ccccc1	-20*	-1	-9	-33	-2	/
COC(=O)N1[C@H](C)C=C[C@]1(Cc1ccccc1)C(=O)NCCCNc1ncc(C(F)(F)F)cc1Cl	-10	-17	4	103*	-11	2
C[C@H]1CN([C@@H](C)CO)S(=O)(=O)c2ccc(C#CC3CC3)cc2O[C@@H]1CN(C)CC1CCOCC1	-10	7	-18	0[16.7 µM]	-23	0
COc1cccc(-c2ccc([C@@H]3[C@H]4CN(C(=O)c5ccc(F)cc5)CCCCN4[C@H]3CO)cc2)c1	-46	6	/	/	-22	2
Cn1cnc(S(=O)(=O)N2CCCC(c3cc(C(=O)Nc4ccc(F)c(Cl)c4)no3)C2)c1 (stereo not drawn)	-25*	16	10	18	-4	-5
CN1C(=O)c2cc(NC(=O)c3ccc(C(F)(F)F)cc3)ccc2OC[C@@H]2O[C@@H](CC(=O)NCc3ccc4c(c3)OCO4)CC[C@H]21	-2	-3	-11	-64[16.7 µM]	3	-2
SMILES	rRNA inh HTS	DENV2 CPE	FN deposition inh	Env fusion inh	PGC1a acetyl inh	PglD DTNB
COc1ccc2c3c([nH]c2c1)[C@@H](CO)N(C(=O)NC(C)C)CC31CCN(C(=O)NC2CCCC2)CC1	0	-1	/	/	0	/
C[C@@H]1CN([C@@H](C)CO)C(=O)c2cccc(NS(=O)(=O)c3cccs3)c2O[C@@H]1CN(C)Cc1ccncc1	1	-5	/	/	-4	-1
COc1ccccc1C(c1c(N)n(C)c(=O)n(C)c1=O)C(C)[N+](=O)[O-] (stereo not drawn)	13	-5	3	3	-5	-3
O=C(C[C@H]1C[C@@H]2c3cc(NC(=O)Nc4ccccc4F)ccc3O[C@@H]2[C@@H](CO)O1)NC1CCCC1	2	23*	-3	13[16.7 µM]	-1	3
C[C@@H]1CN([C@H](C)CO)C(=O)Cc2cc(NC(=O)Nc3ccc4c(c3)OCO4)ccc2O[C@H]1CN(C)Cc1ccc(-c2ccccc2)cc1	-2	12	/	10[16.7 µM]	4	0
Cc1nnn(C23C[C@@H]4C[C@@H](CC(C(=O)N5CCN(c6ccccc6)CC5)(C4)C2)C3)n1	-31*	8	0	10	-1	-2
C[C@H]1CCCCO[C@H](CN(C)CC2CCCCC2)[C@@H](C)CN([C@@H](C)CO)C(=O)c2cc(NC(=O)CCC(F)(F)F)ccc2O1	4	0	/	7[16.7 µM]	5	-1
COC(=O)[C@]12C[C@H](CC(=O)NCc3cccc4ccccc34)C(=O)N(CCC3=CCCCC3)C1=C[C@H](C(C)(C)C)O[C@@H]2C	20	-12	-7	87*	/	/
CCOc1ccc(NC(=O)CN(C)C(=O)c2ccccc2OCc2c(C)noc2C)cc1OCC	4	25*	-2	-4	/	/
CCC1(CC)Cc2ccccc2-c2nc(NCCCO)[nH]c(=O)c21	-3	0	1	16	-1	/
COc1ccc(CN(C)C[C@H]2Oc3ccc(NS(=O)(=O)c4cn(C)cn4)cc3C(=O)N([C@H](C)CO)C[C@H]2C)cc1	4	2	/	/	0	0
COc1ccc(-c2csc(N(CC3CCCO3)C(=O)c3ccc(C)cc3)n2)cc1 (stereo not drawn)	/	/	-5	49*	5	2
COc1ccc(NC(=O)N(C)[C@H]2C[C@H]3c4[nH]c5ccc(-c6cccc(C)c6)cc5c4CCN3C[C@H]2[C@H](C)O)cc1	/	/	/	/	-17	-2
CN1c2ccc(-c3ccccc3)cc2[C@@H]2[C@@H](CCN2C(=O)CN2CCOCC2)[C@H]1CO	6	-13	-21	/	-13	-2
C[C@@H]1CN([C@H](C)CO)C(=O)c2cc(NC(=O)c3ccccc3)ccc2O[C@@H](C)CCCCO[C@@H]1CN(C)Cc1ccccc1	-2	-14	19	4[16.7 µM]	3	-1
COCCOC(=O)N1C(=O)[C@@]2(c3cc(C#CC4(O)CCCCCC4)ccc31)[C@H](c1ccc(OCCO)cc1)N1[C@H](c3ccccc3)[C@H](c3ccccc3)OC(=O)[C@H]1[C@@H]2C(N)=O	/	69*	/	-48[16.7 µM]	-12	-4
Nc1ncnc2c1ncn2C1O[C@H](CO)[C@@H](O)[C@@H]1O (stereo partly drawn)	/	13	-2	-2	0	1
COc1ccc(CNC(=O)C[C@H]2CC[C@@H](NC(=O)c3cccc(F)c3)[C@@H](CO)O2)cc1	0	-9	2	15[16.7 µM]	-1	-2
COc1ccc2c3c([nH]c2c1)[C@@H](CO)NCC31CCN(Cc2ccc(F)cc2)CC1	-1	24*	-8	/	5	/
O=C(Nc1cccc(C(=O)O)c1)Nc1ccc2c(c1)OCO2	26	-1	6	83*	/	2

Assay outcomes: PubChem BioAssay, Broad Institute
